According to the array DNA melting data of Ke et al. (doi:10.1101/2024.01.08.574731):

Key:
[1] = folding enthalpy; higher = less favourable; fluorescence melt of hairpins on a sequencing array, two-state fit; details: sodium 0.088 M
Summary of the method: (§1)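 Hairpins were imaged by Cy3 fluorescence on a sequenced MiSeq flow cell with annealed Cy3 and quencher oligos, in 50 mM Na-HEPES pH 8.0, 25 mM NaCl, in 2.5 °C steps up to 60 °C. Bootstrapped two-state fits of normalised signals gave melting temperature and folding enthalpy. Four replicates were combined by inverse variance, and fitted temperatures were raised by 9.35 °C to match UV melts.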

[2] = melting temperature; fluorescence melt of hairpins on a sequencing array, two-state fit, raised by 9.35 °C to match UV melts; details: sodium 0.088 M
Summary of the method: as §1

GCTACCGAAAGGTAAAGC ((((((....)))..))) gave a folding enthalpy [1] of -19.8 kcal/mol and a Tm [2] of 46.8 °C.

GCTACCGAAAGGTCAAGC ((((((....)))..))) showed a folding enthalpy [1] of -14.9 kcal/mol and a Tm [2] of 39.1 °C.

With GCTACCGAAAGGTCAGC ((((((....))).))) the folding enthalpy [1] was -21.4 kcal/mol and the Tm [2] was 48.7 °C.

GCTACCGAAAGGTCTAGC ((((((....)))..))) showed a folding enthalpy [1] of -14.9 kcal/mol and a Tm [2] of 36.6 °C.

For GCTACCGAAAGGTGAAGC ((((((....)))..))), the folding enthalpy [1] was -19 kcal/mol and the Tm [2] was 42 °C.

In the case of GCTACCGAAAGGTGCAGC ((((((....)))..))), the folding enthalpy [1] was -12.6 kcal/mol and the Tm [2] was 43.5 °C.

With GCTACCGAAAGGTTGAGC ((((((....)))..))) the folding enthalpy [1] was -18.2 kcal/mol and the Tm [2] was 38.8 °C.

Work on GCTACCGGAAACGGCAAC (.(.(((....))).).) yielded a folding enthalpy [1] of -8.04 kcal/mol and a Tm [2] of 18.5 °C.

In the case of GCTACCGGAAACGGTAAC (.(((((....))))).), the folding enthalpy [1] was -12.9 kcal/mol and the Tm [2] was 37.2 °C.

GCTACGCGAAAGCATGGC ((.(.((....)).).)) gave a folding enthalpy [1] of -19.7 kcal/mol and a Tm [2] of 37 °C.

Sequence GCTACGCGAAAGCCTAGC ((((.((....)).)))) has a folding enthalpy [1] of -23.3 kcal/mol and a Tm [2] of 45.6 °C.

In the case of GCTACGCGAAAGCGAAGC (((.(((....))).))), the folding enthalpy [1] was -36.7 kcal/mol and the Tm [2] was 57.5 °C.

GCTACGCGAAAGCGACGC ((..(((....)))..)) gave a folding enthalpy [1] of -15.1 kcal/mol and a Tm [2] of 40.2 °C.

With GCTACGCGAAAGCGAGC (((.(((....)))))) the folding enthalpy [1] was -15.8 kcal/mol and the Tm [2] was 56.5 °C.

Sequence GCTACGCGAAAGCGGGGC ((..(((....)))..)) has a folding enthalpy [1] of -20.7 kcal/mol and a Tm [2] of 63.7 °C.

GCTACGCGAAAGCTAAGC (((..((....))..))) showed a folding enthalpy [1] of -13.1 kcal/mol and a Tm [2] of 38.8 °C.

Work on GCTACGGGAAACCGTGGC ((.((((....)))).)) yielded a folding enthalpy [1] of -38.2 kcal/mol and a Tm [2] of 56.7 °C.

GCTACTCGAAAGAGGAGC (((.(((....))).))) showed a folding enthalpy [1] of -37.4 kcal/mol and a Tm [2] of 61.6 °C.

In the case of GCTAGACGAAAGTCAAGC (((.(((....))).))), the folding enthalpy [1] was -30.4 kcal/mol and the Tm [2] was 52.7 °C.

GCTAGACGAAAGTCGAGC (((.(((....))).))) gave a folding enthalpy [1] of -32.9 kcal/mol and a Tm [2] of 60.2 °C.

With GCTAGAGGAAACTCCAGC (((.(((....))).))) the folding enthalpy [1] was -22.2 kcal/mol and the Tm [2] was 34.8 °C.

GCTAGCGAAAGCTCAAGC ((((((....)))..))) gave a folding enthalpy [1] of -14 kcal/mol and a Tm [2] of 38 °C.

Work on GCTAGCGGAAACACTAGC (((((.(....).))))) yielded a folding enthalpy [1] of -32.2 kcal/mol and a Tm [2] of 45.7 °C.

GCTAGCGGAAACGTTGGC ((.(.((....)).).)) showed a folding enthalpy [1] of -24.6 kcal/mol and a Tm [2] of 39.6 °C.

Work on GCTAGGACGAAAGTCAGC (((..(((....)))))) yielded a folding enthalpy [1] of -16.6 kcal/mol and a Tm [2] of 42.7 °C.

In the case of GCTAGGCGAAAGCAAAGC (((..((....))..))), the folding enthalpy [1] was -19.2 kcal/mol and the Tm [2] was 44.3 °C.

With GCTAGGCGAAAGCCAAGC (((.(((....))).))) the folding enthalpy [1] was -40 kcal/mol and the Tm [2] was 56.1 °C.

Sequence GCTAGGCGAAAGCTTCGC ((.(.((....)).).)) has a folding enthalpy [1] of -13.9 kcal/mol and a Tm [2] of 36.2 °C.

GCTAGGGGAAACCCTAAC (.(((((....))))).) showed a folding enthalpy [1] of -13.4 kcal/mol and a Tm [2] of 32.1 °C.

For GCTAGTCGAAAGACGAGC (((.(((....))).))), the folding enthalpy [1] was -35.4 kcal/mol and the Tm [2] was 57.6 °C.

Sequence GCTAGTGAAAACTAGC ((((((....)))))) has a folding enthalpy [1] of -36.3 kcal/mol and a Tm [2] of 56.9 °C.

With GCTATACGAAAGTAAAGC (((.(((....))).))) the folding enthalpy [1] was -28 kcal/mol and the Tm [2] was 42.8 °C.

Work on GCTATCCGAAAGGACAGC (((.(((....))).))) yielded a folding enthalpy [1] of -31.7 kcal/mol and a Tm [2] of 49 °C.

GCTATCGAAAGATCAGC ((((((....))).))) gave a folding enthalpy [1] of -20.6 kcal/mol and a Tm [2] of 38.2 °C.

GCTATCGAAAGATCGAGC ((((((....)))..))) showed a folding enthalpy [1] of -10.1 kcal/mol and a Tm [2] of 29.7 °C.

For GCTATCGAAAGATGAGC ((((((....))).))), the folding enthalpy [1] was -27.1 kcal/mol and the Tm [2] was 37.4 °C.

Sequence GCTATCGAAAGATTAAGC ((((((....)))..))) has a folding enthalpy [1] of -17.1 kcal/mol and a Tm [2] of 34.6 °C.

Work on GCTATCGGAAACAATAGC (((((.(....).))))) yielded a folding enthalpy [1] of -18.3 kcal/mol and a Tm [2] of 35.1 °C.

For GCTATCTCGAAAGAGAGC (((..(((....)))))), the folding enthalpy [1] was -16.7 kcal/mol and the Tm [2] was 37.2 °C.

With GCTATGCGAAAGCAACGC ((..(((....)))..)) the folding enthalpy [1] was -10.5 kcal/mol and the Tm [2] was 39.1 °C.

Sequence GCTATGCGAAAGCAATGC ((..(((....)))..)) has a folding enthalpy [1] of -16.5 kcal/mol and a Tm [2] of 47.7 °C.

GCTATGCGAAAGCAGTGC ((..(((....)))..)) gave a folding enthalpy [1] of -19.1 kcal/mol and a Tm [2] of 46.9 °C.

Sequence GCTATGCGAAAGCGGAGC (((..((....))..))) has a folding enthalpy [1] of -26.3 kcal/mol and a Tm [2] of 53.6 °C.

GCTATGCGAAAGCTCAGC (((..((....))..))) gave a folding enthalpy [1] of -19.1 kcal/mol and a Tm [2] of 36.2 °C.

GCTATGCGAAAGCTTAGC ((((.((....)).)))) gave a folding enthalpy [1] of -28.9 kcal/mol and a Tm [2] of 60.8 °C.

With GCTATGCGAAAGCTTGGC ((.(.((....)).).)) the folding enthalpy [1] was -24.6 kcal/mol and the Tm [2] was 42.1 °C.

Sequence GCTATGGAAACATAGC ((((((....)))))) has a folding enthalpy [1] of -35.4 kcal/mol and a Tm [2] of 55.6 °C.

Sequence GCTATGTCGAAAGACAGC (((..(((....)))))) has a folding enthalpy [1] of -14 kcal/mol and a Tm [2] of 41.5 °C.

For GCTATTCGAAAGAAGAGC (((.(((....))).))), the folding enthalpy [1] was -39.9 kcal/mol and the Tm [2] was 51.1 °C.

Work on GCTCAACGAAAGTTAGC (((.(((....)))))) yielded a folding enthalpy [1] of -22.2 kcal/mol and a Tm [2] of 41.1 °C.

For GCTCAAGCGAAAGCTAGC (((..(((....)))))), the folding enthalpy [1] was -14.1 kcal/mol and the Tm [2] was 40.6 °C.

In the case of GCTCAAGGAAACTTGAAC (.(((((....))))).), the folding enthalpy [1] was -15 kcal/mol and the Tm [2] was 31.8 °C.

With GCTCACCGAAAGGTAGC (((.(((....)))))) the folding enthalpy [1] was -22.4 kcal/mol and the Tm [2] was 50.2 °C.

GCTCACGAAAGTGATAGC ((((((....)))..))) showed a folding enthalpy [1] of -17.4 kcal/mol and a Tm [2] of 47.4 °C.

With GCTCACGAAAGTGCAGC ((((((....))).))) the folding enthalpy [1] was -22.9 kcal/mol and the Tm [2] was 52 °C.

With GCTCACGAAAGTGCTAGC ((((((....)))..))) the folding enthalpy [1] was -15.6 kcal/mol and the Tm [2] was 35.8 °C.

In the case of GCTCACGAAAGTGGTAGC ((((((....)))..))), the folding enthalpy [1] was -19.7 kcal/mol and the Tm [2] was 44.7 °C.

Work on GCTCACGGAAACGTGAAC (.(((((....))))).) yielded a folding enthalpy [1] of -13 kcal/mol and a Tm [2] of 42.3 °C.

GCTCACGGAAACGTGGGC ((.((((....)))).)) gave a folding enthalpy [1] of -47.8 kcal/mol and a Tm [2] of 59.6 °C.

Sequence GCTCAGCGAAAGCAGAGC ((((.((....)).)))) has a folding enthalpy [1] of -36.3 kcal/mol and a Tm [2] of 67.3 °C.

Sequence GCTCAGCGAAAGCAGCGC ((.(.((....)).).)) has a folding enthalpy [1] of -18 kcal/mol and a Tm [2] of 49.4 °C.

In the case of GCTCAGCGAAAGCATAGC (((..((....))..))), the folding enthalpy [1] was -16 kcal/mol and the Tm [2] was 38.5 °C.

For GCTCAGCGAAAGCGCAGC (((..((....))..))), the folding enthalpy [1] was -14.8 kcal/mol and the Tm [2] was 45.7 °C.

GCTCAGCGAAAGCGGCGC ((.(.((....)).).)) showed a folding enthalpy [1] of -19.5 kcal/mol and a Tm [2] of 58.4 °C.

Sequence GCTCAGCGAAAGCGGTGC ((.(.((....)).).)) has a folding enthalpy [1] of -17.8 kcal/mol and a Tm [2] of 55.2 °C.

GCTCATGGAAACATGGGC ((.((((....)))).)) showed a folding enthalpy [1] of -34.2 kcal/mol and a Tm [2] of 53 °C.

GCTCCAGCGAAAGCTAGC (((..(((....)))))) showed a folding enthalpy [1] of -8.7 kcal/mol and a Tm [2] of 34 °C.

Work on GCTCCAGGAAACCAGAGC ((((..(....)..)))) yielded a folding enthalpy [1] of -19.4 kcal/mol and a Tm [2] of 34.4 °C.
